# Published values of several laboratories.
# Compare with care: the assays were run in different laboratories.
# DRD4: D(4) dopamine receptor (DRD4, Homo sapiens, UniProt P21917)
# GRK2: Beta-adrenergic receptor kinase 1 (GRK2, Homo sapiens, UniProt P25098)
# Cathepsin F: Cathepsin F (Homo sapiens, UniProt Q9UBX1)
# ABHD6: Monoacylglycerol lipase ABHD6 (ABHD6, Homo sapiens, UniProt Q9BV23)
SMILES,target,read-out,action,method,tested at,notes,inhibition
CN(CCN1CCC(OC(=O)Nc2ccccc2-c2ccccc2)CC1)C(=O)c1ccc(CN2CCC(C(N)=O)CC2)cc1,DRD4,ligand displacement,,radioligand,1 µM,,-4%
Cn1cc(-c2cccc(N3CCc4c(sc5c4CC(C)(C)C5)C3=O)c2CO)cc(Nc2ccncn2)c1=O,GRK2,enzyme activity,inhibitor,,1 µM,,14%
COCc1c(-c2cc3cc(C)cc(OC)c3s2)c2c(N)ncnn2c1CN1CCNC(=O)C1,"Mitogen-activated protein kinase kinase kinase 19 (MAP3K19, Homo sapiens, UniProt Q56UN5)",cell-free assay,,competition with immobilised ligand,1 µM,,89%
COc1ccc(S(=O)(=O)N2CCCCC2)cc1C,DRD4,ligand displacement,,radioligand,10 µM,,< 30%
CN(C)C(=O)COC(=O)Cc1ccc(OC(=O)c2ccc(NC(=N)N)cc2)cc1,Cathepsin F,enzyme activity,inhibitor,,10 µM,,0%
C#Cc1n[nH]c2c(-c3cn([C@@H](C)c4ccccn4)c(=O)[nH]c3=O)cc(F)cc12,"RAC-beta serine/threonine-protein kinase (AKT2, Homo sapiens, UniProt P31751)",enzyme activity,inhibitor,,0.1 µM,,3.8%
Cn1cc(-c2cc(F)cc(N3CCn4c(cc5c4CCCC5)C3=O)c2CO)cc(Nc2ccc(N3CCN(C4COC4)CC3)cn2)c1=O,GRK2,enzyme activity,inhibitor,,0.1 µM,,-1%
Cc1ccccc1N(C)C(=O)Oc1nsnc1N1CCCCC1,ABHD6,enzyme activity,inhibitor,fluorescence,1 µM,lysate,17%
C[C@H](C(=O)N[C@H]1COc2ccccc2[C@@H]1S(C)(=O)=O)c1ccc(F)cc1,"D(4) dopamine receptor (DRD4, Homo sapiens, UniProt P21917, del265-296)",cell-free assay,,,10 µM,,10%
CCOC(=O)c1ccc(OC(=O)CCCCCNC(=N)N)cc1,Cathepsin F,enzyme activity,inhibitor,,10 µM,,2%
CCN(CC)CCCC[C@H](NC(=O)[C@H](CC(C)C)NC(=O)[C@H](C)NC(=O)[C@H](Cc1ccccc1)NC(=O)c1ccc(C(C)(C)C)cc1)C(=O)N[C@@H](CO)C(=O)OC,"5-hydroxytryptamine receptor 5A (HTR5A, Homo sapiens, UniProt P47898)",ligand displacement,,radioligand,10 µM,,7%
N=C(N)c1ccc2cc(OC(=O)c3ccc(N=C(N)N)cc3)ccc2c1,Cathepsin F,enzyme activity,inhibitor,,10 µM,,0%
CN(C(=O)Oc1nsnc1N1CCCCC1)c1ccc(C#N)cc1,ABHD6,enzyme activity,inhibitor,fluorescence,1 µM,lysate,15%
